CRFR2-BP antag – antagonists of CRF-BP/CRF-R2 complex, primary screen, cell-based, HEK293, calcium dye fluorescence, uHTS. CRF-induced calcium fluorescence. inhibition, % at 11.8 µM. actives 0.59% (n = 350,000). AID 588475, 2011;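 active means inhibition of the ligand-induced calcium signal above about 50% at the single tested concentration, limit read from the data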
PKA-R1A act – activators of PKA-R1A holoenzyme, primary screen, biochemical, fluorescence polarization, Cy5-IP20, bovine R1A, mouse PKAc; actives 0.083% (n = 340,000); activation, % at 11.4 µM; cAMP-dependent protein kinase type I-alpha regulatory subunit (Bos taurus) + …; PKA-R1A dissociation; scaled: DMSO 0%, 113 µM cGMP 100%;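 active means percent activation above the mean of all tested compounds plus 3 SD, cut at about 19% in these data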;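 further: higher means more PKAc released from R1A so a rise in polarization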
PKA-R2B act – activators of PKA-R2B holoenzyme, primary screen, biochemical, fluorescence polarization, Cy5-IP20, human. PKA-R2B holoenzyme dissociation; R2B truncated from residue 108, S112A mutant; 0% DMSO only, 100% 113 µM cGMP. cAMP-dependent protein kinase catalytic subunit beta (Homo sapiens) + cAMP-dependent …. AID 504700, 2011. activation, % at 11.4 µM. actives 0.079% (n = 340,000);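 active means activation above a cutoff set at the mean over all compounds plus 3 SD, cut at about 18% in these data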;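 further: higher means more holoenzyme dissociation and a rise in polarization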
SIRT5 block – SIRT5 desuccinylase inhibitors, primary screen, biochemical, fluorescence imaging, single point, set 5; NAD-dependent protein deacylase sirtuin-5, mitochondrial (Homo sapiens), Q9NXA8; Purified SirT5, succinyl-peptide AMC, trypsin-coupled fluorescence; inhibition, % at 15 µM; actives 1.1% (n = 330,000); AID 652115, 2013; in the data active means inhibition above about 15%
Target sequence (Q9NXA8 whole entry, looked up): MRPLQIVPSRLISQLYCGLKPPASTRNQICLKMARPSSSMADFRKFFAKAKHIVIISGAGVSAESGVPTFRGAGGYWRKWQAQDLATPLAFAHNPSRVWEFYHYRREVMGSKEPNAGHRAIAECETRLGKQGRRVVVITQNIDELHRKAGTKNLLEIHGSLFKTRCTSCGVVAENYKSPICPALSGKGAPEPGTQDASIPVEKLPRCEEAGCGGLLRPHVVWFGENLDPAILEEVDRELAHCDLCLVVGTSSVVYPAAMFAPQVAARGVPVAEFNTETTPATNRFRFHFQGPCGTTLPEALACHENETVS
S100A4 inh HTS – inhibitors of S100A4-myosin IIA peptide binding, primary screen, biochemical, fluorescence polarization, TAMRA-MyoIIA peptide; AID 652163, 2013; actives 0.14% (n = 360,000); inhibition, % at 10.7 µM; Protein S100-A4 (Homo sapiens), P26447;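 active means mean inhibition of at least 70% across replicates, with every replicate also reaching that level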
Target sequence (P26447 whole entry, looked up): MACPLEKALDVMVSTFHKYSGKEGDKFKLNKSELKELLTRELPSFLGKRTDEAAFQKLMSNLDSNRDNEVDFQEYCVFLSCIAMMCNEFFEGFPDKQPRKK
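assay system = human S100A4 monomer with TAMRA-labelled myosin IIA peptide | also added = labelled myosin peptide probe, 5 nM | incubation = 5 min between mix addition and reading | control set = DMSO and TFP controls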
* marks the source's active call; other numbers are inactive results; ! = not confirmed by another sample. Rows were chosen to be rich in hits. Some 1.5% of all compounds tested hit in one or more screens of this group.

How did C[C@@H]1CN([C@H](C)CO)C(=O)c2ccccc2-c2ccccc2CO[C@@H]1CN(C)Cc1ccc(-c2ccccc2)cc1 do in these assays?
SIRT5 block: 6.7; S100A4 inh HTS: -3.1

What do the screens show for `C[C@H](CO)N1C[C@H](C)[C@@H](CN(C)Cc2ccc(C(=O)Nc3ccccc3N)cc2)Oc2ccc(NC(=O)c3ccncc3)cc2C1=O`?
SIRT5 block: -0.5; S100A4 inh HTS: 9.8

How did Cc1nn(-c2ccccc2)c(C)c1/C=N/n1c(-c2ccc(Cl)cc2)n[nH]c1=S do in these assays?
CRFR2-BP antag: 16.0; PKA-R1A act: -10.3; PKA-R2B act: -5.5; SIRT5 block: 17.5*; S100A4 inh HTS: 0.6

Results for C[C@@H]1CN([C@@H](C)CO)C(=O)c2cccc(NC(=O)c3nc4ccccc4s3)c2O[C@@H]1CN(C)Cc1ccc(C(F)(F)F)cc1 ?
SIRT5 block: 18.3*; S100A4 inh HTS: 0.8

How did CC(C)NC(=O)N1CCCCN2[C@H](C1)[C@@H](c1ccc(C#CC3CC3)cc1)[C@@H]2CO do in these assays?
SIRT5 block: 22.4*; S100A4 inh HTS: -1.4

How did COc1ccc(/C=C/C(=O)OCC(=O)N2CC(=O)Nc3ccccc32)cc1S(=O)(=O)N1CCOCC1 do in these assays?
CRFR2-BP antag: -5.3; PKA-R1A act: -5.5; PKA-R2B act: -8.6; SIRT5 block: 0.1; S100A4 inh HTS: -6.2

How did Cc1cccc(C(=O)N2c3ccccc3C(=O)OC2c2ccc3c(c2)OCO3)c1 (stereo not drawn) do in these assays?
CRFR2-BP antag: 75.2*; PKA-R1A act: 3.5; PKA-R2B act: 2.9

How did Nc1ncnc2nc[nH]c12 do in these assays?
CRFR2-BP antag: 4.4; PKA-R1A act: 4.7; PKA-R2B act: 6.7; SIRT5 block: 43.7*!; S100A4 inh HTS: 6.3

What do the screens show for `O=c1c([N+](=O)[O-])c(NC2CCCCC2)c2ccccc2n1-c1ccccc1`?
CRFR2-BP antag: 57.5*; PKA-R1A act: -1.3; PKA-R2B act: -1.4

What do the screens show for `COc1cc(/C=N/NC(=O)c2ccoc2C)cc(OC)c1OC`?
CRFR2-BP antag: 2.4; PKA-R1A act: -3.6; PKA-R2B act: 1.9

What do the screens show for `O=C(C[C@H]1C=C[C@@H](NS(=O)(=O)c2ccc(F)cc2)[C@@H](CO)O1)NCc1ccc(Cl)c(Cl)c1`?
SIRT5 block: 2.7; S100A4 inh HTS: -2.1

Results for O=C(NCCO)Nc1ccc(Cl)cc1 ?
CRFR2-BP antag: 11.3; PKA-R1A act: -13.8; PKA-R2B act: 6.0; SIRT5 block: 19.2*; S100A4 inh HTS: 1.7

What do the screens show for `FC(F)(F)c1ccccc1-c1nc(-c2ccncc2)no1`?
CRFR2-BP antag: 57.4*; PKA-R1A act: -3.9; PKA-R2B act: -4.9; SIRT5 block: -3.1; S100A4 inh HTS: 8.0

Results for CC12CCC(C(=O)NCCc3ccccc3)(OC1=O)C2(C)C (stereo not drawn) ?
CRFR2-BP antag: 4.1; PKA-R1A act: 3.7; PKA-R2B act: 2.4; SIRT5 block: 15.1*; S100A4 inh HTS: -4.7

How did CC1C(=O)N2CCCc3cc(S(=O)(=O)NCCc4ccccc4)cc1c32 (stereo not drawn) do in these assays?
CRFR2-BP antag: 3.1; PKA-R1A act: -12.0; PKA-R2B act: 6.4; SIRT5 block: 72.1*; S100A4 inh HTS: -7.8

How did COc1cccc(NC(=O)N[C@@H]2C=C[C@H](CC(=O)N3CCCCC3)O[C@H]2CO)c1 do in these assays?
SIRT5 block: -1.0; S100A4 inh HTS: 1.4

Results for O=C(O)c1ccc(CNCc2cccc(Cl)c2)cc1 ?
CRFR2-BP antag: 28.2; PKA-R1A act: -0.3; PKA-R2B act: -11.7; SIRT5 block: 20.7*; S100A4 inh HTS: 0.0

Results for C[C@@H]1CN([C@H](C)CO)C(=O)Cc2cc(NC(=O)CCN3CCOCC3)ccc2O[C@H]1CN(C)S(C)(=O)=O ?
SIRT5 block: 0.5; S100A4 inh HTS: -1.6

What do the screens show for `COc1cccc(NC(=S)NC(Cc2ccccc2)c2ccccc2)c1` (stereo not drawn)?
CRFR2-BP antag: 84.4*; PKA-R1A act: 5.7; PKA-R2B act: -6.6; SIRT5 block: -33.6; S100A4 inh HTS: -6.5

What do the screens show for `CC(C)C#Cc1cnc2c(c1)C(=O)N([C@@H](C)CO)C[C@H](C)[C@@H](CN(C)C(=O)Cc1ccccn1)O2`?
SIRT5 block: 16.9*; S100A4 inh HTS: -1.4

How did Cc1ccccc1NC(=O)C1=CC=CN2CCS(=O)(=O)N=C12 do in these assays?
CRFR2-BP antag: 2.1; PKA-R1A act: -16.2; PKA-R2B act: -8.7; SIRT5 block: -4.9; S100A4 inh HTS: 4.7

Results for C=CCNC(=O)COc1c(C)ccc(C)c1C ?
CRFR2-BP antag: 7.7; PKA-R1A act: -6.1; PKA-R2B act: -4.9; SIRT5 block: 22.7*; S100A4 inh HTS: 1.0

Results for C[C@@H](O)C#Cc1cnc2c(c1)C(=O)N([C@@H](C)CO)C[C@H](C)[C@H](CN(C)Cc1ccccn1)O2 ?
SIRT5 block: -3.5; S100A4 inh HTS: -1.7

What do the screens show for `O=C(CN1CCC(C(=O)c2ccc(F)cc2)CC1)NCc1ccccc1F`?
CRFR2-BP antag: -3.1; PKA-R1A act: -2.7; PKA-R2B act: 6.1; SIRT5 block: -3.7; S100A4 inh HTS: -3.6

How did CCOc1ccc(/C=N/NC(=O)CN2CCCCCCC2)cc1 do in these assays?
CRFR2-BP antag: 56.9*; PKA-R1A act: 1.3; PKA-R2B act: -0.3; SIRT5 block: 0.3; S100A4 inh HTS: -4.1

What do the screens show for `C[C@H](CO)N1C[C@H](C)[C@H](CN(C)S(=O)(=O)c2ccc(F)cc2)Oc2c(NC(=O)c3nc4ccccc4s3)cccc2C1=O`?
SIRT5 block: 24.3*; S100A4 inh HTS: -25.0

What do the screens show for `CCOc1ccc(/C=N/NC(=O)c2ccccc2Cl)cc1CN1CC2CC(C1)c1cccc(=O)n1C2` (stereo not drawn)?
CRFR2-BP antag: 1.3; PKA-R1A act: -7.7; PKA-R2B act: -1.7; S100A4 inh HTS: -7.9

Results for CS(=O)(=O)N1[C@H](CO)[C@@H](c2ccccc2)[C@@H]1C#N ?
SIRT5 block: 4.6; S100A4 inh HTS: 6.8

Results for Cn1ncc(Cl)c1C(=O)N/N=C/c1ccccn1 ?
CRFR2-BP antag: 20.5; PKA-R1A act: -4.3; PKA-R2B act: -7.4; SIRT5 block: 21.6*; S100A4 inh HTS: -10.1

What do the screens show for `CN(C)C(=O)[C@@H]1[C@@H](CO)[C@@H]2Cn3c(ccc(C4=CCCCC4)c3=O)[C@H]1N2Cc1ccncc1`?
SIRT5 block: -21.2; S100A4 inh HTS: 0.9

From PubChem
